An excerpt weighted towards active compounds, which were near 4.3% of everything screened.
OX1R antag-1 – antagonists of human orexin 1 receptor (OX1R); Orexin/Hypocretin receptor type 1 (Homo sapiens), O43613; OX1R-expressing cells, FRET antagonist read-out; inhibition, % at 6.6 µM; actives 1.8% (n = 330,000); in the data active = inhibition mostly above about 38%, no sharp cut-off; inactive = mostly below about 40%;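 note: 0% = agonist challenge alone and 100% = reference antagonist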
Target sequence (O43613 whole entry, looked up): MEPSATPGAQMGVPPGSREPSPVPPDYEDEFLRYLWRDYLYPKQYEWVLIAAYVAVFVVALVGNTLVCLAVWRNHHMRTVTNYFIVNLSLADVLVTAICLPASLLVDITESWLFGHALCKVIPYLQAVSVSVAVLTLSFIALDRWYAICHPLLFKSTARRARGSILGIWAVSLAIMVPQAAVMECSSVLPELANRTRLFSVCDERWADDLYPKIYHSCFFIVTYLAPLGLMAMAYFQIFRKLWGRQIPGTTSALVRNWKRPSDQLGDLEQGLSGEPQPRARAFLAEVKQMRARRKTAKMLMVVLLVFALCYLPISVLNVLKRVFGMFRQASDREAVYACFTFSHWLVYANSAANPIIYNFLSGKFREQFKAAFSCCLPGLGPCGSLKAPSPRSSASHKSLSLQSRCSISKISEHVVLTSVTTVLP
OX1R antag-2 – OX1R (HCRTR1) antagonists, primary screen, fluorescence, CHO/OX1R cells, Fluo-8 calcium, orexin A; Orexin/Hypocretin receptor type 1 (Homo sapiens), O43613; Fluo-8 calcium fluorescence; inhibition, % at 5 µM; actives 0.43% (n = 330,000);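 active = inhibition above its plate's threshold, mean inhibition of all tested compounds on the plate plus 3 SD, cut at about 37% in these data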;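 note: 0% = orexin A challenge wells and 100% = SB-334867-A antagonist wells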
TAAR1 antagonist – human TAAR1 antagonists, primary screen, Fluo-8 calcium fluorescence, CHO RD-HGA16 cells | Trace amine-associated receptor 1 (Homo sapiens), Q96RJ0 | antagonist | inhibition, % at 3 µM | actives 1.5% (n = 360,000) | AID 624466, 2012;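 active = inhibition above a per-plate cutoff, the mean inhibition of test compounds on that plate plus 3 SD, cut at about 49% in these data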;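 note: 0% = DMSO plus EC80 beta-PEA response and 100% = DMSO alone without agonist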
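Test system – hTAAR1-expressing CHO RD-HGA16 cells, Gα16-coupled · Also added – β-PEA at EC80 concentration, post-compound challenge · Compound – 3 µM, single point · Incubation – dye loading 75 min at 37 °C, then 30 min room temperature · Measured by – Fluo-8 intracellular calcium dye fluorescence, real-time kinetic reads · Benchmarks – vehicle and agonist controls · Replicates – singlicate, one well per test compound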
CHO parental Ca – ATP-evoked calcium signal inhibitors, parental CHO, primary screen, counter-screen for OX1R antagonist project, cell-based, fluorescence, Fluo-8 calcium dye; inhibition, % at 5.6 µM; parental CHO-K1, ATP-induced calcium, Fluo-8 fluorescence; actives 0.63% (n = 330,000);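 active = inhibition above that plate's mean sample inhibition plus 3 SD, cut at about 26% in these data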;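 note: 0% = ATP-challenged DMSO wells and 100% = DMSO wells without ATP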
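test system = CHO parental line | reagent = ATP stimulus | measured by = intracellular calcium via Fluo-8 no-wash fluorescent dye | control set = ATP and no-ATP DMSO wells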
TAAR1 agonist – human TAAR1 agonists, primary screen, Fluo-8 calcium fluorescence, CHO RD-HGA16 cells; actives 0.99% (n = 360,000); vehicle wells 0%, saturating PEA agonist 100%; AID 624467, 2012; activation, % at 3 µM;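 active = activation above the mean activation of all test compounds in the run plus 3 SD, cut at about 38% in these data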
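Signal – calcium-sensitive Fluo-8 signal, excitation 470-495, emission 515-575 nm · System – RD-HGA16 (CHO) cells co-expressing Gα16 and hTAAR1 · Incubation – 17-24 h seeding, 75 min 37 °C dye, 30 min RT · Compound dosing – 3 µM single concentration · Repeats – no replicates (n 1)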
GalR3 antagonist – GalR3 antagonists in HEK293 cells, primary screen, cell-based, fluorescence readout | HEK293 GalR3-CNG cAMP membrane potential fluorescence; galR3 body fused to GalR1 C-terminus | inhibition, % at 3 µM | actives 0.44% (n = 360,000) | AID 651719, 2012;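 active = inhibition above the screen-wide average plus 3 SD, cut at about 13% in these data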;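 note: forskolin and galanin both at EC90 stimulate the cells; cAMP rise reported by CNG channel membrane potential dye signal; 0% = forskolin plus galanin with DMSO and 100% = forskolin alone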
Active calls of the source: *; . = no result shown.

SMILES	OX1R antag-1	OX1R antag-2	TAAR1 antagonist	CHO parental Ca	TAAR1 agonist	GalR3 antagonist
CN(C)CCCN(Cc1ccccc1)C(=S)Nc1ccc(OC(F)F)cc1	6.4	-12.0	-9.9	-6.9	4.8	-2.4
O=C(N/N=C\c1c(O)ccc2ccccc12)c1ccc(O)cc1	9.3	-21.6	13.6	-16.9	6.0	-3.8
CSc1ccc(Cl)c(C(=O)NCCOc2ccccc2)c1	12.6	-26.7	-1.5	-24.3	2.5	-1.2
O=C(NCCc1cn2ccccc2n1)c1ccccc1F	9.0	-9.7	7.9	-1.4	0.2	-5.2
COc1cccc(Nc2nc3ccccc3nc2NS(=O)(=O)c2cccs2)c1	42.5*	-4.3	18.9	7.7	6.8	-6.3
CC(NC(=O)CN(C)CC(=O)Nc1cccc(F)c1)c1ccccc1 (stereo not drawn)	5.3	3.6	-3.1	-15.5	1.1	-6.6
COc1cc2cncc(Cc3ccc(Cl)cc3)c2cc1OC	9.4	-13.6	.	-28.1	.	.
CN(Cc1cnn(-c2ccc(F)cc2)c1)C(=O)[C@H]1O[C@@H](n2cnc3c(N)ncnc32)[C@H](O)[C@@H]1O	.	.	-0.8	.	0.6	-4.7
COc1ccc(N2C(=O)[C@@H]3[C@H](C2=O)[C@H](C(C)=O)N2c4ccccc4C=C[C@@H]32)cc1	7.5	-11.3	-25.3	-11.9	2.0	-2.0
Cc1ccsc1-c1nc(CSCC(=O)NCc2ccc3c(c2)OCO3)c(C)o1	39.7*	-29.9	-6.4	-12.3	-1.2	.
Cc1ccc(C)c(S(=O)(=O)N2CCCCC2CCNC(=O)C(=O)NCCc2ccco2)c1 (stereo not drawn)	54.7*	-2.3	10.6	-29.2	2.7	-5.4
C=CCOc1cccc(/C=N/NC(=O)CC(=O)NC2CCCCC2)c1	2.8	-21.9	-5.2	-8.4	0.4	-4.1
CCN=C(NCC)SC1CC(=O)N(c2cccc(OC)c2)C1=O (stereo not drawn)	10.1	6.3	54.9*	-6.9	23.4	-9.3
CCN1C(=O)c2cccc3c(S(=O)(=O)N(C)C)ccc1c23	.	.	-12.0	.	0.7	-3.1
CCCCc1c(-c2ccccc2OC)ncn1C(C)c1ccccc1 (stereo not drawn)	.	.	0.4	.	3.6	-10.8
O=C(/C=C/c1ccccc1)NC(NC(=S)Nc1ccc(C(=O)O)cc1)C(Cl)(Cl)Cl (stereo not drawn)	19.5	0.8	-3.2	3.4	3.4	-1.8
O=C(Nc1ccc(N2CCN(C(=O)c3ccccc3F)CC2)cc1)c1cncc(Br)c1	9.6	-8.6	51.9*	1.3	8.0	-4.5
O=S(=O)(NC1CCCC1)c1ccc(S(=O)(=O)N2CCc3ccccc32)cc1	31.9	-2.8	26.8	38.9*	18.5	-5.7
Cc1nc2ccc(NC(=O)c3ccc4ccccc4n3)cc2s1	65.4*	0.3	7.2	-16.9	-0.2	-1.8
O=C(NCCc1ccccc1)c1cc(-c2ccc3c(c2)OCO3)on1	24.1	0.6	11.4	2.7	38.5*	-2.0
COCCNC(=O)c1cccc2c1-c1ccccc1C2=O	24.3	-19.6	-20.0	-6.8	2.9	-10.5
CCc1ccc(OCC(=O)NNC(=S)NC(=O)C2CC2)c(Br)c1	.	.	9.3	.	40.0*	-1.1
CNS(=O)(=O)c1cccc(C(=O)OCC(=O)c2c(N)n(C)c(=O)n(C)c2=O)c1	13.0	-9.4	-25.2	-23.0	4.8	-3.2
Cn1c(=O)c2c(c3ccccc31)OC(C)(C)C=C2	.	.	-17.7	.	-0.6	3.0
COc1ccccc1-c1cc(C(F)(F)F)c(C#N)c(=O)[nH]1	10.1	-10.8	16.1	-2.2	6.3	-4.7

Assay outcomes (PubChem)
